# Hits are enriched below; roughly 1.8% of the tested compounds scored in any of these assays.
# M5 PAM – potentiates acetylcholine response at human M5 receptor. activation, % at 3 µM. CHO-K1 hM5, Fluo-8 calcium, ACh EC20 PAM; 0% = ACh EC20, 100% = ACh EC100. 360,000 tested, 0.3% active;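 active means activation above the run cutoff, the mean activation of all test compounds plus 3 SD, cut at about 18% in these data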
# Target sequence (P08912 whole entry, looked up): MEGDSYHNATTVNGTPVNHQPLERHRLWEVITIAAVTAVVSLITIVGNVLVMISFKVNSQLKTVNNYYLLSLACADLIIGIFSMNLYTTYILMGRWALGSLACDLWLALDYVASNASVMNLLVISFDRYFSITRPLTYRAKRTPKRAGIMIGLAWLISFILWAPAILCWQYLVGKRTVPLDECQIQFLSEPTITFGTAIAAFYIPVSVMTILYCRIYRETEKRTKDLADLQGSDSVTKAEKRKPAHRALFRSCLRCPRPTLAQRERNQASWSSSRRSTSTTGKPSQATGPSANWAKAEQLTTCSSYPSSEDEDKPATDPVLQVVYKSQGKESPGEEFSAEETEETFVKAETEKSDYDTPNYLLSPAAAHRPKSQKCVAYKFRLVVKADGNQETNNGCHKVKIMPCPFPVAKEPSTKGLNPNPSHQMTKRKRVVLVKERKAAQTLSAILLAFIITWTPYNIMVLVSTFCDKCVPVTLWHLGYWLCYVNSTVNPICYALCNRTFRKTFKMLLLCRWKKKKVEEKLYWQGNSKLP
#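 Test system: CHO-K1 hM5 cells / Doses: single-point, 3 µM nominal / Times: Post-acetylcholine fluorescence recording 140 s / Technique: Fluo-8 calcium fluorescence / Measure: Max/basal fluorescence ratio as % of EC20–EC100 ACh window / Benchmarks: low control EC20 acetylcholine (0%), high control EC100 acetylcholine (100%) / Replicates: one well per compound, no replicates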
# M4 ag – agonists of human muscarinic M4 receptor (CHRM4). P08173. CHO-K1 hM4/Gqi5, Fluo-8 calcium fluorescence; vehicle 0%, full acetylcholine response 100%. activation, % at 3 µM. 360,000 tested, 0.14% active. AID 624127;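 active means activation above the run mean over all test wells plus 3 SD, cut at about 32% in these data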;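 further: peak over basal fluorescence ratio per well then scaled between controls; 0% = DMSO wells and 100% = acetylcholine at EC100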
# M5 ag – agonists of human muscarinic M5 receptor (CHRM5) | P08912 | CHO-K1 hM5 cells, Fluo-8 calcium fluorescence; 0% DMSO wells, 100% maximal acetylcholine response | activation, % at 3 µM | 360,000 tested, 0.19% active | AID 624037;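 active means activation above the run's mean over test compounds plus 3 SD, cut at about 23% in these data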;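 further: signal is peak over basal fluorescence ratio across the kinetic read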
# M4 antag – blocks acetylcholine activation of human M4 receptor. P08173. CHO-hM4 cells, ACh EC80, Fluo-8 calcium fluorescence. inhibition, % at 3 µM. 360,000 tested, 0.73% active;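 active means inhibition above its plate's cutoff, the mean inhibition of sample wells plus 3 SD, cut at about 27% in these data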;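 further: 0% = acetylcholine EC80 with DMSO and 100% = DMSO without agonist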
# M4 PAM – potentiates acetylcholine response at human M4 receptor; activation, % at 3 µM; CHO-K1 hM4/Gqi5, Fluo-8 calcium fluorescence, ACh EC20; 0% = ACh EC20, 100% = maximal ACh; P08173; 360,000 tested, 0.4% active; AID 624126;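 active means activation above its plate's cutoff, the mean activation of sample wells plus 3 SD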
# M5 antag – CHRM5 antagonism in calcium assay; P08912; AID 624040; inhibition, % at 3 µM; CHO-hM5 cells, Fluo-8 calcium fluorescence, ACh EC80; 360,000 tested, 0.59% active;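 active means inhibition above a per-plate cutoff, the mean of that plate's test compounds plus 3 SD, cut at about 27% in these data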;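 further: 0% = acetylcholine EC80 with DMSO and 100% = DMSO without agonist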
# Starred values were filed as active, the others as inactive; + = active, no number.
SMILES,M5 PAM,M4 ag,M5 ag,M4 antag,M4 PAM,M5 antag
O=C(NCc1ccco1)c1nnc(Cc2ccc(Cl)cc2)o1,1,-2,-2,39*,-6,1
O=C(Nc1nnc(COc2ccccc2)s1)c1ccco1,2,3,0,-8,16*,-2
O=C(O)C1CCCN1S(=O)(=O)c1ccccc1 (centres undefined),26*,2,1,-7,39*,-9
O=C(NCC1CCN(Cc2ccc(F)cc2)CC1)C1CCCN(c2ncnc3c2nc2n3CCCCC2)C1 (centres undefined),-2,0,-9,36*,-11,1
COc1ccc(-c2nnc(NC(=O)C3=COCCO3)o2)cc1,-1,0,2,4,-7,3
Fc1ccc(-[n+]2nc(Nc3ccccc3)sc2-c2c3ccccc3cc3ccccc23)cc1,-20,16,36*,9,-3,39*
CC1C(c2ccccc2)=Nn2c(=O)n(-c3ccccc3)c(=O)n21 (centres undefined),0,1,0,-2,3,6
CC(=O)Nc1csc2ccccc12,4,2,-1,1,9,3
COC(=O)C1C2C=CC3(CN(Cc4cccs4)C(=O)C13)O2 (centres undefined),21*,1,2,5,14,-12
CCOC(=O)C1=C(CS(=O)(=O)c2ccc(C)cc2)NC(=O)NC1c1ccc(O)c(OC)c1 (centres undefined),20*,0,3,-4,18,-11
CC(=O)c1ccc(NC(=O)c2ccc(C)c(S(=O)(=O)N3CCOCC3)c2)cc1,-10,18,2,-18,-5,3
CC(=O)Nc1cccc2ccc(O)cc12,3,0,-2,-11,16*,5
O=C(NCC1(O)CCCCC1)C1CCC(=O)N(Cc2cccc(C(F)(F)F)c2)C1 (centres undefined),1,2,-1,5,3,3
O=C(Cc1ccccc1)N1CCc2[nH]nc(-c3ccccc3)c2C1,9,10,-4,15,18*,14
Cc1cc(C(=O)CN2C(=O)NC(C)(c3cc(F)ccc3F)C2=O)c(C)n1C1CC1 (centres undefined),-7,4,4,8,-6,5
O=C(NCCN1CCOCC1)c1ccc2c(c1)N(Cc1ccc(Cl)cc1)C(=O)CS2,-5,3,-6,6,-15,-1
COCCn1c(SCC(=O)NCc2ccccc2)nnc1-c1ccco1,2,0,-2,-17,18*,3
CCc1ccc(Nc2n[n+](-c3ccccc3)c(-c3c(Cl)cccc3Cl)s2)cc1,-25,43*,49*,24,-19,70*
O=C(N/N=C/c1ccc(OCc2ccc(F)cc2)cc1)c1ccccc1,6,2,-2,-7,20*,-13
Cc1nn(-c2ccccn2)c(C)c1Oc1ccccc1O,-3,1,-1,-4,-3,5
CN1CCN(c2cc(-c3ccccc3)nc3cc(-c4ccc(F)cc4)nn23)CC1,3,5,-1,5,8,27
O=C(/C=C/c1ccccc1)CC(O)(c1ccccc1)C(F)(F)C(F)F (centres undefined),-9,-2,-6,47*,-33,7
CCN1CCN(C2=C(NS(=O)(=O)c3ccc(NC(C)=O)cc3)C(=O)c3ccccc3C2=O)CC1,1,0,0,12,-4,-7
CCC(=O)N1CCc2cc(Br)cc(S(=O)(=O)NCC3CCCO3)c21 (centres undefined),-8,1,0,-7,2,4
CC(C)N(C(=O)CSc1nc2c([nH]1)c(=O)n(C)c(=O)n2C)c1ccccc1,1,1,1,-16,17*,-1
SMILES,M5 PAM,M4 ag,M5 ag,M4 antag,M4 PAM,M5 antag
COC(=O)CCCN1C(=O)NC(c2ccc(-c3ccccc3)cc2)C(C(=O)OCc2ccccc2)=C1C (centres undefined),2,0,1,4,1,-1
CC(=O)Nc1ccc(C2NC(=O)CCC2[N+](=O)[O-])cc1 (centres undefined),-1,0,-3,-1,7,1
O=C(Nc1nnc(CCS(=O)(=O)c2ccc3ccccc3c2)s1)c1cccs1,1,1,-3,-7,21*,-3
Cc1ccc(S(=O)(=O)N2CCC(C(N)=O)CC2)cc1C(=O)NC1CCCCC1,11,0,2,-7,21*,-6
C/C(CS(=O)(=O)c1ccc(Cl)c(Cl)c1)=N/NC(N)=S,-2,3,-2,-5,-1,5
CSc1ccc(/C=C(\NC(=O)c2ccco2)C(=O)N2CCCCC2)cc1,2,3,0,-8,3,-7
CCOC(=O)N1CCN(C(=O)CSCC(=O)Nc2nc(-c3ccc(-c4ccccc4)cc3)cs2)CC1,-22,19,8,5,-9,44*
O=c1[nH]c(C2CCN(S(=O)(=O)c3ccccc3F)CC2)nc2c1nnn2Cc1ccc2c(c1)OCCO2,13,1,0,-14,6,-16
COc1ccc(/C=N/NC(=O)c2cccc(S(=O)(=O)N3CCCC3)c2)cc1O,0,3,-2,-19,15,-4
CC(C)CCNC(=O)c1cc2c(=O)[nH]c3ccccc3c2s1,12,9,-2,19,26*,18
COC(=O)C1=NN(c2ccc(C)cc2)C2(S1)SC(C(C)=O)=C(C)N2c1ccccc1 (centres undefined),21*,2,-1,22,0,0
NC(=O)c1ccsc1NC(=O)c1cccs1,-9,1,-1,-15,4,6
O=C(COC(=O)COc1cccc(C(F)(F)F)c1)NC(=O)NC1CCCCC1,-11,2,-7,5,4,14
COC(=O)[C@]12CCCCC=C1N(CCc1ccc(OC)c(OC)c1)C(=O)[C@H](CC(=O)NCC1CCCCC1)C2,-3,19,7,-10,-8,-3
c1ccc(C(CN2CCCCC2)Oc2ccccn2)cc1 (centres undefined),-39,3,-11,35*,-17,24
CN(C)CCC[C@@]1(c2ccc(F)cc2)OCc2cc(C#N)ccc21,-6,4,-1,30*,-17,-11
CCn1c(Cc2ccccc2)n[nH]c1=S,7,1,-10,1,-3,-5
CC(C)(C)C1(C)OC(=O)C(=Cc2ccc(OCC(=O)Nc3ccccc3)cc2)C(=O)O1 (centres undefined),15,3,-1,-17,30*,-5
COCCCNC(=O)c1cn(Cc2c(F)cccc2Cl)nn1,30*,0,0,2,4,-14

# Screening data from PubChem.
